Published values from different studies.
Lines come from different studies, so protocols differ.
Target: MAP/microtubule affinity-regulating kinase 3 (MARK3, Homo sapiens, UniProt P27448)

Cc1ccc(NC(=O)c2ccnc(C(F)(F)F)c2)cc1-c1cc(OCCO)nc(N2CCOCC2)c1
remaining binding (binding; 1 µM): 97%

C#Cc1cnc(Nc2ccnc(CO)c2)nc1Nc1ccccc1S(C)(=O)=NC#N (centres unmarked)
remaining signal (cell-free assay; 1 µM): 42%

CO[C@@H]1[C@H](N(C)C(=O)c2ccccc2)C[C@H]2O[C@]1(C)n1c3ccccc3c3c4c(c5c6ccccc6n2c5c31)C(=O)NC4
inhibition (enzyme activity; inhibitor; 1 µM): 95%

Cc1cc(O)c(-c2ccc([C@@H](C)CN(C)C)cc2)c2c1[nH]c(=O)c1sccc12
inhibition (enzyme activity; inhibitor; 0.1 µM): -0.763%

CC#CC(=O)N1CCC[C@H]1c1nc(-c2ccc(C(=O)Nc3ccccn3)cc2)c2c(N)nccn12
inhibition (enzyme activity; inhibitor; 1 µM): 0%

CC(C)S(=O)(=O)c1ccc2nccc(Nc3ccc4sc(C5CCCC5)nc4c3)c2c1
activity vs control (enzyme activity; inhibitor; 1 µM): 120%

C1=C/COCc2cc(ccc2OCCN2CCCC2)Nc2nccc(n2)-c2cccc(c2)COC/1
remaining binding (binding; 0.1 µM): 100%

COc1ccc2oc(-c3ccc4nc(N)oc4c3)c/c(=N\c3ccccc3NC(=O)CCN)c2c1
remaining binding (binding; 1 µM): 104%

N#Cc1ccc(NC(=O)Nc2ccccc2)cc1
remaining binding (cell-free assay; competition with immobilised ligand; 25 µM): 78%

CCCCC(=O)Nc1ccc(-c2ccc3ncn(CCC)c(=O)c3c2)cn1
remaining binding (binding; competition with immobilised ligand; 0.5 µM): 91%

CN1CCN(C(=O)c2ccc(NC(=O)Nc3ccc(N(C)c4ccnc(Nc5ccc(CS(C)(=O)=O)cc5)n4)cc3)cc2)CC1
remaining binding (binding; 1 µM): 43%
